Reference: publication PMC6219704 (Cell chemical biology, 2018)

How the values were obtained:
[1] = tested on: E. coli strains with A2503C, A2059G or A2059C in the 23S rRNA; assay: MIC against erythromycin-resistant strains with 23S rRNA mutations; assay type: cell-based, Escherichia coli; conditions: Table S2 (not available)
Summary of the method: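 Broth microdilution in Müller-Hinton broth with E. coli grown at 37°C. Test compounds started at 128 μM and were serially two-fold diluted, then halved again on adding bacteria to 2.5 × 10^4 CFU/well. Plates sealed and incubated overnight at 37°C. MIC taken as the lowest concentration preventing visible growth.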

[2] = target: E. coli ribosomes on H-ns-PPP mRNA (Escherichia coli, UniProt P60723); assay: Toeprinting assay in fully reconstituted in vitro translation system; assay type: biochemical; conditions: 1-100 μM peptide, 100 μM thiostrepton; 15 min 37°C

| Structure (SMILES) | Change in MIC with 23S rRNA mutations versus wildtype (in words) [1] | Toeprint result (in words) [2] |
| --- | --- | --- |
| CC[C@H]1OC(=O)[C@H](C)[C@@H](O[C@H]2C[C@@](C)(OC)[C@@H](O)[C@H](C)O2)[C@H](C)[C@@H](O[C@@H]2O[C@H](C)C[C@H](N(C)C)[C@H]2O)[C@](C)(O)C[C@@H](C)C(=O)[C@H](C)[C@@H](O)[C@]1(C)O [erythromycin] | increased MIC |  |
| C=C(NC(=O)C(=C)NC(=O)c1csc(C2=N[C@@H]3c4csc(n4)[C@H]4NC(=O)c5csc(n5)[C@H]([C@](C)(O)[C@@H](C)O)NC(=O)[C@H]5CSC(=N5)/C(=C/C)NC(=O)[C@H]([C@@H](C)O)NC(=O)c5csc(n5)[C@]3(CC2)NC(=O)[C@H](C)NC(=O)C(=C)NC(=O)[C@H](C)NC(=O)[C@H]([C@@H](C)CC)N[C@@H]2C=Cc3c([C@H](C)O)cc(nc3[C@H]2O)C(=O)O[C@@H]4C)n1)C(N)=O [thiostrepton] |  | ribosomes can initiate at the AUG start codon but cannot translate further |
